Data set [1] can be described thus: Displacement of HABA from avidin at 31 uM. The method in brief: (§1)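 HABA competition in cuvettes. HABA/avidin complex formed at final avidin 7.6 μM and […], then competitors added at various concentrations. Absorbance read at 500 nm. Triplicate runs. % inhibition computed from absorbance with competitor against absorbance without competitor, each corrected for the blank without HABA/Av complex.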

Data set [2] in a line: Displacement of HABA from avidin. The method in brief:
as §1

The nature of data set [3]: Binding affinity to avidin by thermal stability study. The method in brief: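 Far-UV CD of avidin/ligand complexes. Thermal unfolding followed by the fall in dichroic signal at 225 nm over 25-95 °C. Settings: bandwidth 1 nm, response 0.5 s, data pitch 1 °C, slope 10 °C/min. Full spectrum (195-260 nm) recorded every 5 °C increment, each spectrum an average of three. Inflection point of the melting curve taken as the read-out.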

For data set [4], the system named is Serum. Put plainly: Stability in normal mouse serum after 2 hrs. The data set is classed as ADME, cell-free. The method in brief: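 Freshly collected normal mouse serum (50 μL) used as biotinidase source, mixed with sample and brought to 500 μL in 100 mM sodium acetate pH 5.5. Incubated at 37 °C for up to 2 h. Aliquots taken before and after incubation, diluted 10-fold in 0.08% TFA, then analysed by C18 RP-HPLC-ESI-MS (2-60% B over 20 min, 0.2 mL/min) for release of free biotin and recovery of parent.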

Among the data in ChEMBL document CHEMBL1156779, “Biotin derivatives carrying two chelating DOTA units. Synthesis, in vitro evaluation of biotinidases resistance, avidin binding, and radiolabeling tests” (J Med Chem, 2010) are inhibition, Activity and Stability values, retold here.

By inhibition is commonly meant the share of the control response that was lost under treatment. A lower inhibition goes with little suppression.

In data set [1], `O=C(O)CCCC[C@@H]1SC[C@@H]2NC(=O)N[C@@H]21` returned an inhibition of 100%.
Consider `O=C(O)CN1CCN(CC(=O)O)CCN(CC(=O)NCCCN(CCCNC(=O)CN2CCN(CC(=O)O)CCN(CC(=O)O)CCN(CC(=O)O)CC2)CC(=O)NCCCCCCNCCCCC[C@@H]2SC[C@@H]3NC(=O)N[C@@H]32)CCN(CC(=O)O)CC1`, for which the inhibition in data set [1] was found to be 66%. In data set [2], the Activity entry was “Dose-dependent effect”. The same compound showed a Stability in data set [3] of 90 °C.
The compound `O=C(O)CN1CCN(CC(=O)O)CCN(CC(=O)NCCCCCCN(CCCCCCNC(=O)CN2CCN(CC(=O)O)CCN(CC(=O)O)CCN(CC(=O)O)CC2)CC(=O)NCCCCCCNCCCCC[C@@H]2SC[C@@H]3NC(=O)N[C@@H]32)CCN(CC(=O)O)CC1` yielded an inhibition in data set [1] of 64%. Besides, the Activity result in data set [2] is “Dose-dependent effect”.
In the case of `O=C(O)CN1CCN(CC(=O)O)CCN(CC(=O)NCCCN(CCCNC(=O)CN2CCN(CC(=O)O)CCN(CC(=O)O)CCN(CC(=O)O)CC2)CC(=O)Nc2ccc(C(=O)NCCCCC(NC(=O)CCCC[C@@H]3SC[C@@H]4NC(=O)N[C@@H]43)C(=O)O)cc2)CCN(CC(=O)O)CC1` (stereo partly drawn), the inhibition in data set [1] was 97%. The Stability entry in data set [4] is “Stable”; in data set [3] it was > 95 °C. The Activity result in data set [2] is “Dose-dependent effect”.
As to `O=C(O)CN1CCN(CC(=O)O)CCN(CC(=O)NCCCN(CCCNC(=O)CN2CCN(CC(=O)O)CCN(CC(=O)O)CCN(CC(=O)O)CC2)CC(=O)NCCCCC(NC(=O)CCCC[C@@H]2SC[C@@H]3NC(=O)N[C@@H]32)C(=O)O)CCN(CC(=O)O)CC1` (stereo partly drawn), the inhibition in data set [1] was 95%. In addition, the Activity entry in data set [2] was “Dose-dependent effect”. Besides, the Stability in data set [3] is > 95 °C.
